Experimental findings from ChEMBL document CHEMBL1144503, “Structure determination of inonotsuoxides A and B and in vivo anti-tumor promoting activity of inotodiol from the sclerotia of Inonotus obliquus” (Bioorg Med Chem, 2007) are described below.

Structures are written as SMILES.

Data set [1] deals with Human gammaherpesvirus 4. Kind of data set: Inhibition of TPA-induced EBV-EA activation in Raji cells at 100 mol ratio/TPA relative to control; values are per cent of control.
The next data set has as its system Raji. Kind of data set: Cell viability in Raji cells at 1000 mol ratio/TPA relative to control. The class given is functional, Homo sapiens. The method in brief: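 Raji cells under the EBV-EA induction conditions (n-butyric acid 4 mmol plus TPA 32 pmol, 48 h, 37 C), with test compound added in DMSO at 1000 mol ratio to TPA. Viability was assayed by Trypan blue staining and reported as a percentage.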

Data set [2] concerns Human gammaherpesvirus 4. Kind of data set: Inhibition of TPA-induced EBV-EA activation in Raji cells at 1000 mol ratio/TPA relative to control; values are per cent of control.
The subject of data set [3] is Human gammaherpesvirus 4. Kind of data set: Inhibition of TPA-induced EBV-EA activation in Raji cells at 500 mol ratio/TPA relative to control; values are per cent of control.
The subject of data set [4] is Human gammaherpesvirus 4. Kind of data set: Inhibition of TPA-induced EBV-EA activation in Raji cells at 10 mol ratio/TPA relative to control; values are per cent of control.
Data set [5] is filed under the species Mus musculus. Kind of data set: Suppression of DMBA/TPA-induced papilloma-formation in ICR mouse at 85 nmol within 10 week. The class given is functional.
The species entered for data set [6] is Mus musculus. Kind of data set: Toxicity in ICR mouse with DMBA/TPA-induced papilloma. The class given is organism-based. The settings on record: in vivo. The method in brief:
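Specific pathogen-free female ICR mice, 6 weeks old, in three groups of 15. Shaved backs were initiated topically with DMBA (390 nmol) in 0.1 ml acetone. From one week later, TPA (1.7 nmol) in 0.1 ml acetone was applied to the skin twice weekly. Treated groups also received 85 nmol of test agent with TPA. Mice were followed to week 20.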

Data set [7] is filed under the species Mus musculus. Kind of data set: Suppression of DMBA/TPA-induced papilloma-formation in ICR mouse within 10 week. The class given is functional.

Consider `CC(C)=CCC[C@@H](C(=O)O)[C@H]1CC[C@@]2(C)C3=C(CC[C@]12C)[C@@]1(C)CC[C@H](O)C(C)(C)[C@@H]1CC3` [TRAMETENOLIC ACID], for which the “level, % of control” value stood at 75.4% in the data set with Human gammaherpesvirus 4 [1], 9.2% in the data set on Human gammaherpesvirus 4 [2], 45% in the data set with Human gammaherpesvirus 4 [3] and 98.6% in the data set with Human gammaherpesvirus 4 [4]. Moreover, the Activity in the data set on Raji was found to be 70%.
In the same order, the values of `CC(=O)O[C@H]1CC[C@]2(C)C3=C(CC[C@H]2C1(C)C)[C@]1(C)CC[C@H]([C@@H](CCC=C(C)C)C(=O)O)[C@@]1(C)CC3` [ACETYL TRAMETENOLIC ACID] are 79%, 12.7%, 47.8%, 100% and 70%.
Take `CC(=O)O[C@H]1C[C@H]([C@@H](C)[C@H]2CC[C@@]3(C)C4=C(CC[C@]23C)[C@@]2(C)CC[C@H](OC(C)=O)C(C)(C)[C@@H]2CC4)OC1(C)C`: in the data set on Raji, the Activity is recorded as 70%.
Turning to `CC1(C)CC[C@]2(C(=O)O)CC[C@]3(C)C(=CC[C@@H]4[C@@]5(C)CC[C@H](O)C(C)(C)[C@@H]5CC[C@]43C)[C@@H]2C1` [OLEANOLIC_ACID], the Activity is less than 30% in the data set listed under Mus musculus [5] and “Non-toxic” in the data set filed under Mus musculus [6].
With `CC(C)=CC[C@@H](O)[C@@H](C)[C@H]1CC[C@@]2(C)C3=C(CC[C@]12C)[C@@]1(C)CC[C@H](O)C(C)(C)[C@@H]1CC3` [INOTODIOL], the “level, % of control” value in the data set on Human gammaherpesvirus 4 [1] was found to be 66.1%; in the data set with Human gammaherpesvirus 4 [2], 2.4%; in the data set on Human gammaherpesvirus 4 [3], 37.6%; in the data set on Human gammaherpesvirus 4 [4], 93.1%. Besides, the Activity in the data set on Raji is 70%; in the data set listed under Mus musculus [6], “Non-toxic”; in the data set listed under Mus musculus [7], less than 30%.
Turning to `CC(C)=CCC[C@@H](C)[C@H]1CC[C@@]2(C)C3=C(CC[C@]12C)[C@@]1(C)CC[C@H](O)C(C)(C)[C@@H]1CC3` [LANOSTEROL], the “level, % of control” value worked out at 74.3% in the data set with Human gammaherpesvirus 4 [1], 4.9% in the data set on Human gammaherpesvirus 4 [2], 44.7% with Human gammaherpesvirus 4 [3] and 96.3% with Human gammaherpesvirus 4 [4]. The Activity with Raji is 70%.
`C[C@@H]([C@H]1CC[C@@]2(C)C3=C(CC[C@]12C)[C@@]1(C)CC[C@H](O)C(C)(C)[C@@H]1CC3)[C@H]1C[C@H](O)C(C)(C)O1` [INONOTSUOXIDE A]: the “level, % of control” value in the data set with Human gammaherpesvirus 4 [1] amounted to 71.3%; with Human gammaherpesvirus 4 [2], 6.3%; with Human gammaherpesvirus 4 [3] it was 42%; in the data set with Human gammaherpesvirus 4 [4], 94.3%. The Activity in the data set with Raji came out at 70%.
